{
  "source": "ChEMBL document CHEMBL1157387",
  "about": "“Antitussive stemoninine alkaloids from the roots of Stemona tuberosa” (2008)",
  "format_in_all_cases": "functional",
  "key": {"Cavia porcellus [1]": {"tested_on": "Cavia porcellus", "assay": "Antitussive activity in guinea pig assessed as inhibition of citric acid-induced coughing at 0.25 umol, intracerebroventricularly administered as single dose after 3 mins relative to control", "in_short": "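Unrestrained conscious Dunkin-Hartley guinea pigs with a 22-gauge guide cannula in the lateral ventricle, placed stereotaxically under anaesthesia, recovered 4 days. Single icv dose in 10 µL of Tween 80/saline (5:95). 3 min later, 8-min 0.5 M citric acid aerosol (0.5 mL/min) in an airtight chamber. Cough sounds recorded and episodes counted. % inhibition vs vehicle group; one-way ANOVA with Bonferroni tests.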"}, "Cavia porcellus [2]": {"tested_on": "Cavia porcellus", "assay": "Antitussive activity in guinea pig assessed as inhibition of citric acid-induced coughing at 0.26 mmol/kg, ip administered as single dose after 30 mins", "details": "0.5 h", "in_short": "(§1)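 Unrestrained conscious Dunkin-Hartley guinea pigs, randomised, given a single ip dose in DMSO. 30 min later, 8-min 0.5 M citric acid aerosol (0.5 mL/min) in an airtight chamber. Cough sounds recorded and episodes counted. % inhibition vs vehicle group (n = 4-8); one-way ANOVA with Bonferroni tests.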"}, "Cavia porcellus [3]": {"tested_on": "Cavia porcellus", "assay": "Antitussive activity in guinea pig assessed as inhibition of citric acid-induced coughing at 0.26 mmol/kg, po administered as single dose after 30 mins", "design": "scale not given: the % may be the effect or the level left", "in_short": "(§2)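 Unrestrained conscious Dunkin-Hartley guinea pigs, randomised, given a single oral dose of 100 mg/kg in Tween 80/saline (5:95). 30 min later, 8-min 0.5 M citric acid aerosol (0.5 mL/min) in an airtight chamber. Cough episodes counted from recorded sounds. % inhibition vs vehicle group (n = 4-8); ANOVA with Bonferroni tests.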"}, "Cavia porcellus [4]": {"tested_on": "Cavia porcellus", "assay": "Antitussive activity in guinea pig assessed as inhibition of citric acid-induced coughing at 0.33 mmol/kg, ip administered as single dose after 30 mins", "details": "0.5 h", "in_short": "as §1"}, "Cavia porcellus [5]": {"tested_on": "Cavia porcellus", "assay": "Antitussive activity in guinea pig assessed as inhibition of citric acid-induced coughing at 0.33 mmol/kg, po administered as single dose after 30 mins", "design": "scale not given: the % may be the effect or the level left", "in_short": "as §2"}},
  "data": [
    {"compound": "CC[C@H]1[C@H]2[C@@H](CCCN3C([C@@H]4C[C@H](C)C(=O)O4)=CC(=O)[C@@]23OC)O[C@]12C=C(C)C(=O)O2", "values": [
      {"measurement": "inhibition (INH)", "setting": "Cavia porcellus [1]", "value": 10, "unit": "%"}
    ]},
    {"compound": "CC[C@H]1[C@H]2[C@@H](CCCN3C([C@@H]4C[C@H](C)C(=O)O4)=CC(=O)[C@@]23O)O[C@]12C=C(C)C(=O)O2", "note": "[STEMOENONINE]", "values": [
      {"measurement": "inhibition (INH)", "setting": "Cavia porcellus [1]", "value": 10, "unit": "%"}
    ]},
    {"compound": "CC[C@H]1[C@H]2[C@@H](CCCN3[C@H]2CC[C@H]3[C@@H]2C[C@H](C)C(=O)O2)O[C@]12C=C(C)C(=O)O2", "note": "[STEMONININE]", "values": [
      {"measurement": "inhibition in vivo at 260 µmol/kg", "setting": "Cavia porcellus [2]", "value": 90, "unit": "%"},
      {"measurement": "Activity", "setting": "Cavia porcellus [3]", "value": 70, "unit": "%"},
      {"measurement": "inhibition (INH)", "setting": "Cavia porcellus [1]", "value": 10, "unit": "%"}
    ]},
    {"compound": "CC[C@H]1[C@H]2[C@@H](CCCN3C(=O)CC[C@@H]23)O[C@]12C=C(C)C(=O)O2", "note": "[STEMONINOAMIDE]", "values": [
      {"measurement": "inhibition in vivo at 330 µmol/kg", "setting": "Cavia porcellus [4]", "value": 90, "unit": "%"},
      {"measurement": "Activity", "setting": "Cavia porcellus [5]", "value": 70, "unit": "%"},
      {"measurement": "inhibition (INH)", "setting": "Cavia porcellus [1]", "value": 10, "unit": "%"}
    ]}
  ]
}
